Data as given in ChEMBL document CHEMBL1125678, “Quinazolineacetic acids and related analogues as aldose reductase inhibitors” (J Med Chem, 1991).
One block for each compound: values may come before it.

Legend:
Rattus norvegicus [1] = experiment: In vivo inhibition of galactitol accumulation in the diaphragm of rats fed 20% galactose for 4 day at 88 mg/kg/day dose; format: functional, organism-based
Outline: (§1)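 Male Sprague-Dawley rats (50–70 g) in groups of six were fed chow with 20% (w/w) galactose. Controls received 20% glucose instead. Test compound was mixed into the diet, and dose was calculated from actual food intake. Rats were killed by decapitation after 4 days. Result is % lowering of tissue galactitol versus galactose-fed controls, as the mean of six animals, compared by Dunnett's multiple comparison.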

[2] = target: Aldo-keto reductase family 1 member B1 (Bos taurus) (UniProt P16116); experiment: In vitro inhibition of aldose reductase in partially purified bovine lens preparation at a concentration of 10e -7M.
Outline: (§2)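 Enzyme from bovine lens, partially purified by the cited method with the final chromatographic step omitted. DL-Glyceraldehyde was the substrate. Test compounds were run in duplicate at 1×10⁻⁵, 1×10⁻⁶, 1×10⁻⁷ or 4×10⁻⁸ M. Values are % inhibition of enzymatic activity.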

Rattus norvegicus [3] = experiment: In vivo inhibition of galactitol accumulation in the sciatic nerve of rats fed 20% galactose for 4 day at 88 mg/kg/day dose; NS = No Significant inhibition of polyol accumulation; format: functional, organism-based; outline: as §1
[4] = target: Aldo-keto reductase family 1 member B1 (Bos taurus) (UniProt P16116); experiment: In vitro inhibition of aldose reductase in partially purified bovine lens preparation at a concentration of 4*10e -8M.; outline: as §2
Rattus norvegicus [5] = experiment: In vivo inhibition of galactitol accumulation in the diaphragm of rats fed 20% galactose for 4 day at 91 mg/kg/day dose; format: functional; outline: as §1
Rattus norvegicus [6] = experiment: In vivo inhibition of galactitol accumulation in the sciatic nerve of rats fed 20% galactose for 4 day at 91 mg/kg/day dose; format: functional; outline: as §1
Rattus norvegicus [7] = experiment: In vivo inhibition of galactitol accumulation in the diaphragm of rats fed 20% galactose for 4 day at 81 mg/kg/day dose; format: functional; outline: as §1
Rattus norvegicus [8] = experiment: In vivo inhibition of galactitol accumulation in the sciatic nerve of rats fed 20% galactose for 4 day at 95 mg/kg/day dose; NS= No Significant inhibition of polyol accumulation; format: functional, organism-based
Rattus norvegicus [9] = experiment: in vivo inhibition of galactitol accumulation in the sciatic nerve of rats fed 20% galactose for 4 day; details: 96 h
Rattus norvegicus [10] = experiment: In vivo inhibition of galactitol accumulation in the diaphragm of rats fed 20% galactose for 4 day at 101 mg/kg/day dose; format: functional; outline: as §1
Rattus norvegicus [11] = experiment: In vivo inhibition of galactitol accumulation in the sciatic nerve of rats fed 20% galactose for 4 day at 101 mg/kg/day dose; format: functional; outline: as §1
Rattus norvegicus [12] = experiment: In vivo inhibition of galactitol accumulation in the diaphragm of rats fed 20% galactose for 4 day at 109 mg/kg/day dose; format: functional; outline: as §1
Rattus norvegicus [13] = experiment: In vivo inhibition of galactitol accumulation in the diaphragm of rats fed 20% galactose for 4 day at 100 mg/kg/day dose; format: functional; outline: as §1
Rattus norvegicus [14] = experiment: In vivo inhibition of galactitol accumulation in the sciatic nerve of rats fed 20% galactose for 4 day at 100 mg/kg/day dose; NS = No Significant inhibition of polyol accumulation; format: functional, organism-based; outline: as §1
Rattus norvegicus [15] = experiment: In vivo inhibition of galactitol accumulation in the diaphragm of rats fed 20% galactose for 4 day at 115 mg/kg/day dose; format: functional; outline: as §1
Rattus norvegicus [16] = experiment: In vivo inhibition of galactitol accumulation in the sciatic nerve of rats fed 20% galactose for 4 day at 115 mg/kg/day dose; format: functional; outline: as §1
[17] = target: Aldo-keto reductase family 1 member B1 (Bos taurus) (UniProt P16116); experiment: in vitro inhibition of Aldose reductase in partially purified bovine lens preparation at a concentration of 10e-6 M.
[18] = target: Aldo-keto reductase family 1 member B1 (Bos taurus) (UniProt P16116); experiment: In vitro inhibition of Aldose reductase in partially purified bovine lens preparation at a concentration of 10e -7M.; outline: as §2
Rattus norvegicus [19] = experiment: In vivo inhibition of galactitol accumulation in the diaphragm of rats fed 20% galactose for 4 day at 79 mg/kg/day dose; NS = No Significant inhibition of polyol accumulation; format: functional, organism-based; outline: as §1
Rattus norvegicus [20] = experiment: In vivo inhibition of galactitol accumulation in the sciatic nerve of rats fed 20% galactose for 4 day at 79 mg/kg/day dose; NS = No Significant inhibition of polyol accumulation; format: functional, organism-based; outline: as §1
[21] = target: Aldo-keto reductase family 1 member B1 (Bos taurus) (UniProt P16116); experiment: in vitro inhibition of aldose reductase in partially purified bovine lens preparation at a concentration of 10e -5M.
Rattus norvegicus [22] = experiment: In vivo inhibition of galactitol accumulation in the sciatic nerve of rats fed 20% galactose for 4 day at 90 mg/kg/day dose; NS = No Significant inhibition of polyol accumulation; format: functional, organism-based; outline: as §1
Rattus norvegicus [23] = experiment: In vivo inhibition of galactitol accumulation in the diaphragm of rats fed 20% galactose for 4 day at 90 mg/kg/day dose; NS = No Significant inhibition of polyol accumulation; format: functional, organism-based; outline: as §1
Rattus norvegicus [24] = experiment: In vivo inhibition of galactitol accumulation in the diaphragm of rats fed 20% galactose for 4 day at 90 mg/kg/day dose; format: functional; outline: as §1
Rattus norvegicus [25] = experiment: In vivo inhibition of galactitol accumulation in the sciatic nerve of rats fed 20% galactose for 4 day at 102 mg/kg/day dose; format: functional; outline: as §1
Rattus norvegicus [26] = experiment: In vivo inhibition of galactitol accumulation in the diaphragm of rats fed 20% galactose for 4 day at 102 mg/kg/day dose; format: functional; outline: as §1
Rattus norvegicus [27] = experiment: In vivo inhibition of galactitol accumulation in the sciatic nerve of rats fed 20% galactose for 4 day at 97 mg/kg/day dose; format: functional
Rattus norvegicus [28] = experiment: In vivo inhibition of galactitol accumulation in the diaphragm of rats fed 20% galactose for 4 day at 97 mg/kg/day dose; format: functional; outline: as §1
Rattus norvegicus [29] = experiment: In vivo inhibition of galactitol accumulation in the diaphragm of rats fed 20% galactose for 4 day at 103 mg/kg/day dose; format: functional; outline: as §1
Rattus norvegicus [30] = experiment: In vivo inhibition of galactitol accumulation in the sciatic nerve of rats fed 20% galactose for 4 day at 105 mg/kg/day dose; NS = No Significant inhibition of polyol accumulation; format: functional, organism-based; outline: as §1
Rattus norvegicus [31] = experiment: In vivo inhibition of galactitol accumulation in the diaphragm of rats fed 20% galactose for 4 day at 105 mg/kg/day dose; NS = No Significant inhibition of polyol accumulation; format: functional, organism-based; outline: as §1
Rattus norvegicus [32] = experiment: In vivo inhibition of galactitol accumulation in the sciatic nerve of rats fed 20% galactose for 4 day at 92 mg/kg/day dose; format: functional
Rattus norvegicus [33] = experiment: In vivo inhibition of galactitol accumulation in the diaphragm of rats fed 20% galactose for 4 day at 92 mg/kg/day dose; format: functional; outline: as §1

- inhibition [2]: 79%
- inhibition [4]: 51%
SMILES: Cc1sc2c(c1C)c(=O)n(CC(=O)O)c(=O)n2Cc1ccc(Cl)c(Cl)c1
- Lowering (Rattus norvegicus [1]): Not significant
- Lowering (Rattus norvegicus [3]): Not significant

- inhibition [2]: 80%
- inhibition [4]: 51%
SMILES: O=C(O)Cn1c(=O)c2cc(Cl)ccc2n(Cc2ccc(Br)cc2F)c1=O
- Lowering (Rattus norvegicus [5]): 78%
- Lowering (Rattus norvegicus [6]): 47%

- inhibition [2]: 68%
- inhibition [4]: 41%
SMILES: O=C(O)CN1Cc2ccccc2N(Cc2ccc(Cl)c(Cl)c2)C1=O
- Lowering (Rattus norvegicus [7]): 38%
- Lowering (Rattus norvegicus [8]): Not significant

SMILES: COc1ccc2c(C(=S)N(C)CC(=O)O)cccc2c1C(F)(F)F [TOLRESTAT]
- ED50 (Rattus norvegicus [9]): 6.4 mg/kg/day

- inhibition [2]: 88%
- inhibition [4]: 64%
SMILES: O=C(O)Cn1c(=O)n(Cc2ccc(Cl)c(Cl)c2)c(=O)c2cc(Cl)ccc21
- Lowering (Rattus norvegicus [10]): 68%
- Lowering (Rattus norvegicus [11]): 38%

- inhibition [2]: 53%
- inhibition [4]: 31%
SMILES: O=C(O)CN1C(=O)N(Cc2ccc(Cl)c(Cl)c2)Cc2ccccc21
- Lowering (Rattus norvegicus [12]): 30%
- Lowering (Rattus norvegicus [8]): Not significant

- inhibition [2]: 86%
- inhibition [4]: 63%
SMILES: O=C(O)Cn1c(=O)c2c3c(sc2n(Cc2ccc(Cl)c(Cl)c2)c1=O)CCCC3
- Lowering (Rattus norvegicus [13]): 19%
- Lowering (Rattus norvegicus [14]): Not significant

- inhibition [2]: 71%
- inhibition [4]: 34%
SMILES: O=C(O)Cn1c(=O)c2ccccc2n(Cc2ccc(Br)cc2F)c1=O
- Lowering (Rattus norvegicus [15]): 58%
- Lowering (Rattus norvegicus [16]): 54%

- inhibition [17]: 76%
- inhibition [18]: 28%
SMILES: Cc1nc2cc3ccccc3cc2c(=O)n1CC(=O)O
- Lowering (Rattus norvegicus [19]): Not significant
- Lowering (Rattus norvegicus [20]): Not significant

- inhibition [21]: 40%
SMILES: CC(C)c1nc2ccc(Br)cc2c(=O)n1CC(=O)O
- Lowering (Rattus norvegicus [22]): Not significant
- Lowering (Rattus norvegicus [23]): Not significant

- inhibition [2]: 51%
- inhibition [4]: 23%
SMILES: O=C(O)CN1CN(Cc2ccc(Br)cc2F)c2ccc(Cl)cc2C1=O
- Lowering (Rattus norvegicus [24]): 38%
- Lowering (Rattus norvegicus [8]): Not significant

- inhibition [2]: 80%
- inhibition [4]: 40%
SMILES: Cc1ccc2c(c1)c(=O)n(CC(=O)O)c(=O)n2Cc1ccc(Cl)c(Cl)c1
- Lowering (Rattus norvegicus [25]): 65%
- Lowering (Rattus norvegicus [26]): 76%

- inhibition [2]: 83%
- inhibition [4]: 64%
SMILES: O=C(O)Cn1c(=O)c2cc(I)ccc2n(Cc2ccc(Br)cc2F)c1=O
- Lowering (Rattus norvegicus [27]): 64%
- Lowering (Rattus norvegicus [28]): 83%

- inhibition [2]: 74%
- inhibition [4]: 53%
SMILES: O=C(O)Cn1c(=O)c2ccc(F)cc2n(Cc2ccc(Br)cc2F)c1=O
- Lowering (Rattus norvegicus [29]): 63%
- Lowering (Rattus norvegicus [8]): Not significant

- inhibition [2]: 68%
- inhibition [4]: 43%
SMILES: O=C(O)Cn1c(=O)c2sccc2n(Cc2ccc(Br)cc2F)c1=O
- Lowering (Rattus norvegicus [30]): Not significant
- Lowering (Rattus norvegicus [31]): Not significant

- inhibition [2]: 83%
- inhibition [4]: 47%
SMILES: O=C(O)Cn1c(=O)c2cc(Br)ccc2n(Cc2ccc(Cl)c(Cl)c2)c1=O
- Lowering (Rattus norvegicus [32]): 62%
- Lowering (Rattus norvegicus [33]): 78%
